From ChEMBL document CHEMBL6134787, “Fexinidazole optimization: enhancing anti-leishmanial profile, metabolic stability and hERG safety” (RSC Med Chem, 2024)
Activity calls are given as the source filed them. The calls are words filed in the database; no cut-off is given here.

Assays:
Leishmania donovani [1] = experiment: Antileishmanial activity against miltefosine resistant Leishmania donovani HU3MILR40 amastigotes infected in mouse peritoneal macrophage assessed as inhibition of parasite growth incubated for 72 hrs by giemsa staining based analysis; format: functional, organism-based
Procedure, shortened: (§1)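 Mouse peritoneal macrophages in DMEM + 10% heat-inactivated FBS, penicillin/streptomycin; 1 × 10^5 cells per well on coverslips, adhered overnight at 37 °C, 5% CO2, non-adherent cells washed off. Infected overnight with late-log promastigotes at parasite:macrophage 40:1. Compound exposure 72 h at 37 °C; Giemsa stain, amastigotes per 100 macrophages counted, IC50 derived; means ± SD of 3–4 independent experiments.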

Leishmania donovani [2] = experiment: Antileishmanial activity against miltefosine resistant Leishmania donovani HU3MILR40 promastigotes […] assessed as inhibition of parasite growth incubated for 72 hrs by automatic microtiter plate reader analysis; format: functional, organism-based
Procedure, shortened: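 Promastigote (free parasite) assay: Schneider's Drosophila medium with 4 mM glutamine, 25 μg mL−1 gentamicin, 10% heat-inactivated FBS, pH 6.9, 27 °C. 1.5 × 10^5 promastigotes per well exposed to a concentration series for 72 h at 27 °C.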

Leishmania donovani [3] = experiment: Antileishmanial activity against wild type Leishmania donovani HU3 promastigotes […] assessed as inhibition of parasite growth incubated for 72 hrs by automatic microtiter plate reader analysis; format: functional, organism-based
[4] = Selectivity ratio of IC50 for cytotoxicity against mouse peritoneal macrophage assessed as inhibition of cell growth to IC50 for antileishmanial activity against miltefosine resistant Leishmania donovani HU3MILR40 amastigotes infected in mouse peritoneal macrophage assessed as inhibition of parasite growth; format: toxicity, cell-based; details: peritoneal macrophages, read-out: Ratio IC50
[5] = Cytotoxicity against mouse peritoneal macrophage assessed as inhibition of cell growth incubated for 72 hrs by giemsa staining based analysis; format: toxicity; details: peritoneal macrophages
Leishmania major = experiment: Antileishmanial activity against wild type Leishmania major FV1 promastigotes […] assessed as inhibition of parasite growth incubated for 72 hrs by automatic microtiter plate reader analysis; format: functional, organism-based
Procedure, shortened: (§2)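 Promastigotes were grown in Schneider's medium (4 mM glutamine, gentamicin, 10% heat-inactivated FBS, pH 6.9, 27 °C). Cells were seeded at 1.5 × 10^5/well and exposed to a concentration series for 72 h at 27 °C.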

Leishmania donovani [6] = experiment: Antileishmanial activity against wild type Leishmania donovani HU3 amastigotes infected in mouse peritoneal macrophage assessed as inhibition of parasite growth incubated for 72 hrs by giemsa staining based analysis; format: functional, organism-based; procedure, shortened: as §1
hERG (KCNH2) [7] = molecular target: T1, hERG (KCNH2) (Homo sapiens, UniProt Q12809); experiment: (§3) Inhibition of human ERG stably overexpressed in HEK293 cells assessed as remaining activity at 6 uM incubated for 30 mins by FLIPR assay; format: toxicity, cell-based; details: HEK293 cells stably overexpressing hERG, read-out: Activity
Procedure, shortened: (§4)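 HEK-293 cells stably expressing hERG, seeded at 60 000/well and grown 24 h. Compounds were added in DMSO (final 0.5%) and incubated 30 min in the dark. After 20 s baseline, Tl+ stimulus (3 mM) was added and fluorescence (ex 485/em 535 nm) recorded for 2.5 min.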

[8] = Cytotoxicity against mouse L929 cells assessed as inhibition of cell growth incubated for 72 hrs by MTS assay; format: toxicity, cell-based
Procedure, shortened: (§5)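 Cells in DMEM + 10% heat-inactivated FBS with penicillin/streptomycin at 37 °C, 5% CO2. They were seeded at 1 × 10^4/well and incubated with a concentration series for 72 h at 37 °C. Viability was read by MTS/PMS assay at 490 nm and IC50 derived.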

[9] = Metabolic stability in rat liver microsome assessed as compound remaining at 20 uM measured after 32 mins in presence of NADP and GSH by HPLC analysis; format: ADME; details: liver microsomes, read-out: Stability
Procedure, shortened: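 Rat liver microsomes (final 2 mg/mL) in 50 mM phosphate pH 7.4 with 0.3 mM NADP+, 5.3 mM glucose-6-phosphate, G6PDH, 10 mM MgCl2 and 5 mM EDTA. 20 μM compound added at 37 °C. Aliquots at 0, 16 and 32 min were quenched in ice-cold acetonitrile and centrifuged. HPLC peak area at 254/280 nm was expressed relative to 0 min.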

Leishmania braziliensis [10] = experiment: Antileishmanial activity against wild type Leishmania braziliensis UA847 promastigotes […] assessed as inhibition of parasite growth incubated for 72 hrs by automatic microtiter plate reader analysis; format: functional, organism-based; procedure, shortened: as §2
Leishmania amazonensis [11] = experiment: Antileishmanial activity against wild type Leishmania amazonensis LV78 promastigotes […] assessed as inhibition of parasite growth incubated for 72 hrs by automatic microtiter plate reader analysis; format: functional, organism-based; procedure, shortened: as §2
Leishmania braziliensis [12] = experiment: Antileishmanial activity against wild type Leishmania braziliensis UA847 amastigotes infected in mouse peritoneal macrophage assessed as inhibition of parasite growth incubated for 72 hrs by giemsa staining based analysis; format: functional, organism-based
Procedure, shortened: (§6)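 Mouse peritoneal macrophages (1 × 10^5/well on coverslips, DMEM + 10% heat-inactivated FBS, penicillin/streptomycin) adhered overnight at 37 °C, 5% CO2. They were infected overnight with late-log promastigotes at a 20:1 parasite:macrophage ratio. Cells were then treated with compound for 72 h at 37 °C and Giemsa-stained. Amastigotes per 100 macrophages were counted to derive IC50; mean ± SD of 3–4 independent experiments.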

Leishmania donovani [13] = experiment: Antileishmanial activity against miltefosine resistant Leishmania donovani HU3MILR40 amastigotes infected in mouse peritoneal macrophage assessed as inhibition of parasite growth at 1.5 uM incubated for 72 hrs by giemsa staining based analysis; format: functional, organism-based
Procedure, shortened: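 Adherent mouse peritoneal macrophages on coverslips infected overnight with late-log HU3MILR40 promastigotes (40 parasites per macrophage), then exposed to compound at a single fixed concentration in DMEM + 10% FBS for 72 h at 37 °C. Giemsa-stained coverslips imaged at 1000×; amastigotes per 100 macrophages counted versus DMSO control; mean ± SD of three independent experiments, Student's t-test.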

Leishmania amazonensis [14] = experiment: Antileishmanial activity against wild type Leishmania amazonensis LV78 amastigotes infected in mouse peritoneal macrophage assessed as inhibition of parasite growth incubated for 72 hrs by giemsa staining based analysis; format: functional, organism-based; procedure, shortened: as §6
[15] = Metabolic stability in rat liver S9 fraction assessed as compound remaining at 20 uM measured after 32 mins in presence of NADP and GSH by HPLC analysis; format: ADME, subcellular; details: read-out: Stability
Procedure, shortened: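 Rat liver S9 (final 4 mg/mL) in 50 mM phosphate pH 7.4 with NADPH-regenerating system (0.3 mM NADP+, 5.3 mM glucose-6-phosphate, G6PDH), 10 mM MgCl2 and 5 mM EDTA. Pre-warmed 10 min at 37 °C, then 20 μM compound and 5.5 μM GSH added. Samples taken at 0, 16 and 32 min were quenched in ice-cold acetonitrile. HPLC (254/280 nm) peak area was expressed relative to 0 min.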

RAW264.7 = experiment: Cytotoxicity against mouse RAW264.7 cells assessed as inhibition of cell growth incubated for 72 hrs by MTS assay; format: functional, cell-based; details: RAW264.7, 72 h; procedure, shortened: as §5
[16] = Hepatotoxicity against mouse TAMH cells assessed as cell viability at 7.8 to 125 uM incubated for 24 to 48 hrs by MTT assay; format: toxicity, cell-based; details: dose lower 7.8 µM, time lower 24 hrs, dose upper 125 µM, time upper 48 hrs, read-out: Activity
Procedure, shortened: (§7)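 TAMH mouse liver cells in FCS-free DMEM/F12 with 5% PANEXIN NTA, 10 mM nicotinamide and gentamicin. Seeded at 20 000/well and attached 24 h at 37 °C, 5% CO2. DMSO-diluted compounds were applied for 24 or 48 h. MTT was added for 4 h, formazan dissolved in DMSO and A570 read. Viability was background-corrected and expressed relative to DMSO controls; mean ± SD, ≥3 experiments.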

[17] = molecular target: T2, Voltage-gated inwardly rectifying potassium channel KCNH2 (Homo sapiens, UniProt Q12809); experiment: Inhibition of human ERG stably overexpressed in HEK293 cells incubated for 30 mins by FLIPR assay; format: toxicity, cell-based; details: human, hek293, 0.5 h; time 30 min
[18] = Hepatotoxicity against mouse TAMH cells assessed as cell viability at 125 uM incubated for 48 hrs by MTT assay; format: toxicity, cell-based; procedure, shortened: as §7
[19] = molecular target: T2, Voltage-gated inwardly rectifying potassium channel KCNH2; experiment: Inhibition of human ERG stably overexpressed in HEK293 cells at 100 uM incubated for 30 mins by FLIPR assay; format: toxicity, cell-based; details: hek293, 0.5 h, 100 µM; procedure, shortened: as §4
[20] = Hepatotoxicity against human HepG2 cells assessed as cell viability at 125 uM incubated for 48 hrs by MTT assay; format: toxicity, cell-based; details: hepg2, 48 h, 125 µM
Procedure, shortened: (§8)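 HEP-G2 cells in RPMI 1640 + 10% heat-inactivated FBS, penicillin/streptomycin. Seeded at 15 000/well and attached 24 h at 37 °C, 5% CO2. Compounds were serially diluted in DMSO, with 24 or 48 h exposure. MTT (2.5 mg/mL solution) was added for 4 h, formazan dissolved in DMSO and A570 read. Viability was background-corrected against DMSO-treated cell controls; mean ± SD, ≥3 experiments.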

hERG (KCNH2) [21] = molecular target: T1, hERG (KCNH2); experiment: Inhibition of human ERG stably overexpressed in HEK293 cells assessed as remaining activity at 25 uM incubated for 30 mins by FLIPR assay; format: toxicity, cell-based; details: HEK293 cells stably overexpressing hERG, read-out: Activity; procedure, shortened: as §4
[22] = Hepatotoxicity against mouse TAMH cells assessed as reduction in cell viability at 125 uM incubated for 24 hrs by MTT assay; format: toxicity, cell-based; procedure, shortened: as §7
[23] = molecular target: T2, Voltage-gated inwardly rectifying potassium channel KCNH2; experiment: as §3; format: toxicity, cell-based; details: hek293, 0.5 h, 6 µM; procedure, shortened: as §4
[24] = Hepatotoxicity against human HepG2 cells assessed as reduction in cell viability at 125 uM incubated for 24 hrs by MTT assay; format: toxicity, cell-based; details: hepg2, 24 h; procedure, shortened: as §8

T2 sequence (Q12809 whole entry): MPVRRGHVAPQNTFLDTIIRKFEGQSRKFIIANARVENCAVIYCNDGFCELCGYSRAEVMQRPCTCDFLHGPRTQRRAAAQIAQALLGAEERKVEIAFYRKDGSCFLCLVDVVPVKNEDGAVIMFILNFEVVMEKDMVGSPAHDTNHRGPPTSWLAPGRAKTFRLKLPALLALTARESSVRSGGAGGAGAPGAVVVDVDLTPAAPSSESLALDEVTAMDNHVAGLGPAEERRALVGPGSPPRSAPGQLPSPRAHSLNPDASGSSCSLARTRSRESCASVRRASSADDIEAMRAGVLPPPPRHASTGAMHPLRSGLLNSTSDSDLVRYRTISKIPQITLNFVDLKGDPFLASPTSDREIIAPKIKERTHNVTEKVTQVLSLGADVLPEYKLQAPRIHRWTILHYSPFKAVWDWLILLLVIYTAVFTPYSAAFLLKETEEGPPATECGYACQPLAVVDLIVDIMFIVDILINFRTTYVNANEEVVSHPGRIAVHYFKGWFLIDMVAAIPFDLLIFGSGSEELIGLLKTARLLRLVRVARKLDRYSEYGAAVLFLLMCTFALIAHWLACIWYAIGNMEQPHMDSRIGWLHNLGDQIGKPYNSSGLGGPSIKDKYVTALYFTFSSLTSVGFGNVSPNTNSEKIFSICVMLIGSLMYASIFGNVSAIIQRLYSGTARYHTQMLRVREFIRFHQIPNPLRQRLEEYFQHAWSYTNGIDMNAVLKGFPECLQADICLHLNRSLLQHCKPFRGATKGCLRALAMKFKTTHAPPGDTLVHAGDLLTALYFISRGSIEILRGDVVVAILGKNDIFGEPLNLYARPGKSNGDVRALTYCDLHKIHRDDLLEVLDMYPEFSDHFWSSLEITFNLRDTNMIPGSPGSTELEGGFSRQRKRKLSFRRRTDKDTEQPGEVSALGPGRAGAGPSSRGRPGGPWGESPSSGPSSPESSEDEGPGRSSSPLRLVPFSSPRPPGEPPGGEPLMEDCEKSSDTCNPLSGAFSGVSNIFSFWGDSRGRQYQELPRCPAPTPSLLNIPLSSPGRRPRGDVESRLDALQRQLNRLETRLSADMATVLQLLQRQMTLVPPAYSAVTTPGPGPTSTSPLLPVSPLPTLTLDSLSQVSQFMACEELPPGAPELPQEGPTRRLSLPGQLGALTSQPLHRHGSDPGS
T1 sequence (Q12809 whole entry): as above

| Structure (SMILES) | IC50 (Leishmania donovani [1]) [µM] | IC50 (Leishmania donovani [2]) [µM] | IC50 (Leishmania donovani [3]) [µM] | selectivity ratio [4] | IC50 at 72 h [5] [µM] | IC50 (Leishmania major) [µM] | IC50 (Leishmania donovani [6]) [µM] | activity at 0.5 h, 6 µM (hERG (KCNH2) [7]) [%] | IC50 at 72 h [8] [µM] | remaining at 32 min, 20 µM [9] [%] | IC50 (Leishmania braziliensis [10]) [µM] | IC50 (Leishmania amazonensis [11]) [µM] | IC50 (Leishmania braziliensis [12]) [µM] | IC50 (Leishmania amazonensis [14]) [µM] | remaining at 32 min, 20 µM [15] [%] | IC50 (RAW264.7) [µM] | viability at up to 125 µM [16] [%] | IC25 [17] [µM] | also measured |
| --- | --- | --- | --- | --- | --- | --- | --- | --- | --- | --- | --- | --- | --- | --- | --- | --- | --- | --- | --- |
| CSc1ccc(OC[C@@H]2Cn3cc([N+](=O)[O-])nc3O2)cc1 | 0.4 | 0.5 | 1.1 | > 220 | > 88 | 3.1 | 0.4 | 87 | > 92.2 | 67.5 | 1.4 | 1.2 | 0.5 | 0.6 | 97 | > 68.5 | > 50 | > 6.2 | Activity (Leishmania donovani [13]): Active |
| Cn1c([N+](=O)[O-])cnc1COc1ccc([S+](C)[O-])cc1 (configuration not stated) [FEXINIDAZOLE SULFOXIDE] | – | 4.3 | 3.4 | – | – | 1.4 | – | – | > 100 | 100 | 4.3 | 7.8 | – | – | 100 | > 100 | > 50 | > 100 | Activity [18]: Non-toxic; inhibition (INH) [19]: Not_active; Activity [20]: Non-toxic |
| CSc1ccc(OC[C@H]2Cn3cc([N+](=O)[O-])nc3O2)cc1 | 0.6 | 0.4 | 1.1 | > 143 | > 86 | 5.7 | 0.4 | 46 | > 100 | 64.7 | 1.4 | 1.9 | 1 | 0.7 | 92.1 | > 95.3 | > 50 | 3.1 | – |
| CSc1ccc(OCc2nccn2C)cc1 | – | > 20 | > 20 | – | – | > 20 | – | – | > 100 | 100 | > 20 | > 20 | – | – | 100 | > 91.1 | > 50 | 34.5 | activity at 0.5 h, 25 µM (hERG (KCNH2) [21]): 83% |
| C[S+]([O-])c1ccc(OCC2Cn3cc([N+](=O)[O-])nc3O2)cc1 (racemic) | – | 7.1 | 10.2 | – | – | > 20 | – | – | > 100 | 100 | > 20 | > 20 | – | – | 100 | > 100 | 56 | 30.1 | Activity [22]: 58%; inhibition (INH) [23]: Not_active; Activity [24]: 40.8% |
